Measured values published in ChEMBL document CHEMBL4706745, “Balanced Intersystem Crossing in Iodinated Silicon-Fluoresceins Allows New Class of Red Shifted Theranostic Agents” (ACS Med Chem Lett, 2021).
Active and inactive are the calls of the source. The calls are words filed in the database; no cut-off is given here.

Assays:
MDA-MB-231 [1] = assay: Phototoxicity against human MDA-MB-231 cells assessed as reduction in cell viability irradiated with 595 and 630 nanometer LED light and further incubated for 24 hrs by MTT assay; assay type: functional, cell-based; details: dose 0.5-20 µM
Outline: (§1)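 MTT viability assay. Cells incubated with 0.5–20 μM, then irradiated with a 595 nm (9.83 mW/cm2) or 630 nm (24.3 mW/cm2) LED for 1 or 2 h, followed by 23 or 22 h dark respectively. Light alone and vehicle controls included. Mean ± SD, n = 4.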

HCT-116 [2] = assay: Phototoxicity against human HCT-116 cells assessed as reduction in cell viability irradiated with 595 and 630 nanometer LED light and further incubated for 24 hrs by MTT assay; assay type: functional, cell-based; details: dose 0.5-20 µM; outline: as §1
MDA-MB-231 [3] = assay: Cytotoxicity against human MDA-MB-231 cells assessed as reduction in cell viability at 0.5 to 20 uM incubated for 24 hrs by MTT assay; assay type: cell-based; details: mda-mb-231, 24 h, dose 0.5-20 µM
Outline: (§2)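 Cells exposed to 0.5–20 μM for 24 h in the dark, then assessed by MTT for viability. Vehicle control included. Mean ± SD, n = 4.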

HCT-116 [4] = assay: Cytotoxicity against human HCT-116 cells assessed as reduction in cell viability at 0.5 to 20 uM incubated for 24 hrs by MTT assay; assay type: cell-based; details: hct-116, 24 h, dose 0.5-20 µM; outline: as §2
MDA-MB-231 [5] = assay: Induction of ROS generation in human MDA-MB-231 cells at 5 uM irradiated with 595 +/- 5 nanometer LED light for 2 hr by DCFH2-DA staining based confocal microscopic analysis; assay type: functional, cell-based
Outline: (§3)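 Cells loaded with 5 μM compound and the ROS sensor DCFH2-DA; kept dark or irradiated with a 595 nm LED for 2 h, with or without NaN3 as singlet oxygen quencher. Green emission imaged by confocal microscopy. Controls: DMSO 0.5% vehicle and H2O2 (500 μM, 2 h) as positive control.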

HCT-116 [6] = assay: Induction of ROS generation in human HCT-116 cells at 5 uM irradiated with 595 +/- 5 nanometer LED light for 2 hr by DCFH2-DA staining based confocal microscopic analysis; assay type: functional, cell-based; outline: as §3
MDA-MB-231 [7] = assay: Induction of ROS generation in human MDA-MB-231 cells at 5 uM incubated for 2 hr by DCFH2-DA staining based confocal microscopic analysis; assay type: cell-based; details: mda-mb-231, 2 h; outline: as §3
HCT-116 [8] = assay: Induction of ROS generation in human HCT-116 cells at 5 uM incubated for 2 hr by DCFH2-DA staining based confocal microscopic analysis; assay type: cell-based; details: hct-116, 2 h; outline: as §3
MDA-MB-231 [9] = assay: Induction of apoptosis in human MDA-MB-231 cells assessed as increase in necrotic cells at 5 uM irradiated with 595 +/- 5 nanometer LED light for 2 hrs by annexin V-FITC and PI staining based confocal microscopic analysis; assay type: functional, cell-based
Outline: (§4)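 Cells treated with 5 μM and either kept dark or irradiated 2 h with a 595 nm LED, with or without NaN3. Annexin V-FITC (early apoptosis) and PI (late apoptosis/necrosis) staining 30 min after PDT, then confocal imaging. DMSO 0.5% vehicle control.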

HCT-116 [10] = assay: Induction of apoptosis in human HCT-116 cells assessed as increase in necrotic cells at 5 uM irradiated with 595 +/- 5 nanometer LED light for 2 hrs by annexin V-FITC and PI staining based confocal microscopic analysis; assay type: functional, cell-based; outline: as §4
[11] = Drug uptake in human MDA-MB-231 cells assessed as cytosolic red emission at 5 uM incubated for 2 hrs by Hoechst-33342 staining based confocal microscopic analysis; assay type: ADME, cell-based; details: mda-mb-231, 2 h
Outline: (§5)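 Cells incubated with 5 μM for 2 h and washed before confocal imaging of intracellular red emission.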

[12] = Drug uptake in human HCT-116 cells assessed as cytosolic red emission at 5 uM incubated for 2 hrs by Hoechst-33342 staining based confocal microscopic analysis; assay type: ADME, cell-based; details: hct-116, 2 h; outline: as §5
[13] = Induction of singlet oxygen generation in DMSO/ADMDA solution assessed as decrease in ADMDA absorption irradiated with 595 nanometer LED light at 5 uM; assay type: functional
Outline: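 5 μM compound mixed with the water-soluble trap ADMDA in oxygen-saturated PBS (pH 7.4, 0.5% DMSO), then LED irradiated (595 nm at 9.83 mW/cm2). Decrease in ADMDA absorption monitored, with the first 40 s kept in the dark.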

[14] = Induction of singlet oxygen generation in DMSO solution using singlet oxygen sensor green assessed as increase in SOSG intensity irradiated with 595 nanometer LED light at 5 uM; assay type: functional
Outline: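 5 μM compound with singlet oxygen sensor green (SOSG); increase in SOSG emission monitored during 595 nm LED irradiation (9.83 mW/cm2).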

[15] = Induction of singlet oxygen generation in DMSO/ADMDA solution assessed as decrease in ADMDA absorption irradiated with 630 nanometer LED light at 5 uM; assay type: functional
[16] = Induction of singlet oxygen generation in DMSO solution using singlet oxygen sensor green assessed as increase in SOSG intensity irradiated with 630 nanometer LED light at 5 uM; assay type: functional
[17] = Photostability in pH 7.4 PBS buffer at 614/630 nanometer irradiated with 595 nanometer LED light for 2 hrs by measuring fluorescence peak; assay type: physicochemical; details: pH 7.4, 2 h
Outline: (§6)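 Absorption at 614 nm and emission at 630 nm tracked under continuous 595 or 630 nm LED irradiation for 2 h in PBS (pH 7.4, 0.5% DMSO).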

[18] = Photostability in pH 7.4 PBS buffer at 614/630 nanometer irradiated with 630 nanometer LED light for 2 hrs by measuring fluorescence peak; assay type: physicochemical; details: pH 7.4, 2 h; outline: as §6
MDA-MB-231 [19] = assay: Induction of apoptosis in human MDA-MB-231 cells at 5 uM irradiated with 595 +/- 5 nanometer LED light for 2 hrs in presence of NaN3 by annexin V-FITC and PI staining based confocal microscopic analysis; assay type: functional, cell-based; outline: as §4
HCT-116 [20] = assay: Induction of apoptosis in human HCT-116 cells at 5 uM irradiated with 595 +/- 5 nanometer LED light for 2 hrs in presence of NaN3 by annexin V-FITC and PI staining based confocal microscopic analysis; assay type: functional, cell-based; outline: as §4
[21] = Induction of singlet oxygen generation in pH 7.4 DMSO solution at 614 nanometer assessed as singlet oxygen quantum yield irradiated with 595 nanometer LED light; assay type: functional
[22] = Induction of singlet oxygen generation in pH 7.4 DMSO solution at 614 nanometer assessed as singlet oxygen quantum yield irradiated with 630 nanometer LED light; assay type: functional
[23] = Fluorescence property of the compound in pH 7.4 PBS buffer assessed as fluorescence quantum yield by fluorescence spectrophotometric method; assay type: physicochemical

Drug uptake [11]: Active | Drug uptake [12]: Active | Stabilty [17]: Stable | Stabilty [18]: Stable | Activity [23]: 11%
SMILES: C[Si]1(C)C2=C(I)C(=O)C(I)=CC2=C(c2ccccc2C(=O)O)c2cc(I)c(O)c(I)c21
inhibition (MDA-MB-231 [1]): Dose-dependent effect | inhibition (HCT-116 [2]): Dose-dependent effect | Activity (MDA-MB-231 [3]): Non-Toxic | Activity (HCT-116 [4]): Non-Toxic | Activity (MDA-MB-231 [5]): Active | Activity (HCT-116 [6]): Active | Activity (MDA-MB-231 [7]): Non-Toxic | Activity (HCT-116 [8]): Non-Toxic | Activity (MDA-MB-231 [9]): inactive | Activity (HCT-116 [10]): inactive | Activity [13]: Active | Activity [14]: Active | Activity [15]: Active | Activity [16]: Active | Activity (MDA-MB-231 [19]): inactive | Activity (HCT-116 [20]): inactive | Activity [21]: 45% | Activity [22]: 30%
